# Laboratory results taken from ChEMBL document CHEMBL1287681, “Tetrahydrocarboline analogs as MCH-1 antagonists” (Bioorg Med Chem Lett, 2010).
# How the values were obtained:
# [1] = Half life in human liver microsome; type: ADME; conditions: liver microsomes
# Outline: (§1)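 Half-life in mouse or human liver microsomes, reported in min.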
# [2] = target: T1, Melanin-concentrating hormone receptor 1 (Homo sapiens, UniProt Q99705); assay: Displacement of [3H]4-(benzyloxy)-1-(1-(2-(pyrrolidin-1-yl)ethyl)-1H-indazol-5-yl)pyridin-2(1H)-one from MCH-1 receptor expressed in CHO-K1 cells; type: cell-based
# Outline: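 Membranes from stable CHO-K1 cells expressing human MCH-1 receptor (8.92 µg protein) incubated 60 min at 25 °C with 1.4 nM tritiated indazolyl-pyridinone radioligand ± test compound in 50 mM Tris–HCl, pH 7.4. Nonspecific binding defined with 50 µM of a piperazinylpropyl urea ligand. Values are means of at least two determinations, each within 40% of the mean.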
# [3] = AUC (0 to 6 hrs) in DIO mouse at 30 mg/kg, po; type: ADME, organism-based; design: time < 6 hr, dose 30 mg/kg, route oral; conditions: plasma
# Outline: (§2)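 DIO mice given 30 mg/kg orally. Plasma (ng/mL) and brain (ng/g) concentrations measured 6 h post dose; AUC determined from 0 to 6 h.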
# Cytochrome P450 2D6 = Cytochrome P450 2D6 (Homo sapiens, UniProt P10635); assay: Inhibition of CYP2D6; type: ADME
# [4] = Half life in mouse liver microsome; type: ADME; conditions: liver microsomes; outline: as §1
# Cytochrome P450 2B6 = target: T2, Cytochrome P450 2B6 (Homo sapiens, UniProt P20813); assay: Inhibition of CYP2B6; type: ADME
# T2 sequence (P20813 whole entry): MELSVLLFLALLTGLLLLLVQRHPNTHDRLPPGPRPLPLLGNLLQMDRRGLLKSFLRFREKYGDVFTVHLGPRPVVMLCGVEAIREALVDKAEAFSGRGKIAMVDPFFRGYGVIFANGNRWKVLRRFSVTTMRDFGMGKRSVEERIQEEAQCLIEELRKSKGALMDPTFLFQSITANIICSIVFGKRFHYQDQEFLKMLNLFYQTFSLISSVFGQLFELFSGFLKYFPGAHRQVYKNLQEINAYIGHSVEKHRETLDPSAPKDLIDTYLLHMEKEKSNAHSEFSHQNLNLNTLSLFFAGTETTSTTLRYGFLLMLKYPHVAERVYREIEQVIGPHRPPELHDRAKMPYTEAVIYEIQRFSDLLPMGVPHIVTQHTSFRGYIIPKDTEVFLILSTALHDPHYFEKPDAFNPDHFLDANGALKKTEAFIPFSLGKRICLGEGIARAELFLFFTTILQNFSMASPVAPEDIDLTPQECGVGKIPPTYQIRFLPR
# Cytochrome P450 1A2 = target: T3, Cytochrome P450 1A2 (Homo sapiens, UniProt P05177); assay: (§3) Inhibition of CYP1A2; type: ADME
# T3 sequence (P05177 whole entry): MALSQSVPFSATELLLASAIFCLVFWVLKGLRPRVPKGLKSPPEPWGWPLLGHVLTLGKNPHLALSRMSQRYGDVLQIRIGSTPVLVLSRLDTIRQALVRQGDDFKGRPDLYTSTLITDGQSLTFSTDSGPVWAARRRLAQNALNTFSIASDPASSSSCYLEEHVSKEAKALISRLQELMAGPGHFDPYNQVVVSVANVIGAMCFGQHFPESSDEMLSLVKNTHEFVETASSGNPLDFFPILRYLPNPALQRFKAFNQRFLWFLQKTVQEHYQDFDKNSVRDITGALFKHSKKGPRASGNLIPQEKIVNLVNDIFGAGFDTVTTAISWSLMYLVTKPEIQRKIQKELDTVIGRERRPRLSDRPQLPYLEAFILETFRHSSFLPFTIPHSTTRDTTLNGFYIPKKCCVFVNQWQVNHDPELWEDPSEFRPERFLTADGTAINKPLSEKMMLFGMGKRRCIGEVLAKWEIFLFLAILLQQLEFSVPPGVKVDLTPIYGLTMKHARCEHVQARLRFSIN
# [5] = Drug level in DIO mouse brain at 30 mg/kg, po after 6 hrs; type: ADME, organism-based; design: dose 30 mg/kg, route oral; conditions: read-out: Drug uptake; outline: as §2
# [6] = Ratio of drug level in brain to plasma in DIO mouse at 30 mg/kg, po; conditions: read-out: BPR
# [7] = Ionisation constant for the compound; type: physicochemical
# [8] = Aqueous solubility of the compound in PBS buffer at pH 7.4 after 24 hrs; type: physicochemical
# Outline: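 Solubility measured in PBS at pH 7.4 after a 24 h equilibration period.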
# [9] = Plasma protein binding in DIO mouse at 30 mg/kg, po; type: ADME, organism-based; design: dose 30 mg/kg, route oral; conditions: read-out: PPB (converted)
# Outline: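 Mouse plasma protein binding determined by ultrafiltration.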
# [10] = target: T1, Melanin-concentrating hormone receptor 1; assay: Antagonist activity at MCH-1 receptor; type: functional
# Outline: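 Functional antagonism read as Ca2+ mobilization in an Aequorin cell line expressing recombinant MCH-1 receptor, run by a contract lab.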
# Cytochrome P450 3A4 = Cytochrome P450 3A4 (Homo sapiens, UniProt P08684); assay: Inhibition of CYP3A4; type: ADME
# Mus musculus [11] = assay: Antiobesity activity in diet-induced obese mouse assessed as reduction in body weight at 30 mg/kg qd; type: functional; design: scale not given: the % may be the effect or the level left
# Outline: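 Male C57BL/6J diet-induced obese mice dosed orally once daily, 30 mg/kg in 1% methylcellulose in water, for 5 days. Body weight tracked daily; % difference from vehicle control on Day 6. Adjusted means, n = 8–10, ANCOVA with Day 1 body weight as covariate, then Dunnett's test.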
# [12] = Drug level in DIO mouse plasma at 30 mg/kg, po after 6 hrs; type: ADME, organism-based; design: dose 30 mg/kg, route oral; outline: as §2
# [13] = tested on: panel of 30 GPCRs and transporters (off-target); assay: Inhibition of panel of 30 GPCRs and transporters at 1 uM
# [14] = Ratio of drug level in brain to plasma in lean mouse at 10 mg/kg, po; conditions: read-out: BPR
# Cytochrome P450 2C9 = Cytochrome P450 2C9 (Homo sapiens, UniProt P11712)
# Cytochrome P450 2C19 = Cytochrome P450 2C19 (Homo sapiens, UniProt P33261)
# [15] = Stability in human liver microsome assessed as compound remaining after 1 hr; type: ADME; conditions: liver microsomes, read-out: Stability
# Outline: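 Human liver microsome incubation; percentage of parent remaining after 1 h.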
# Mus musculus [16] = assay: Antiobesity activity in diet-induced obese mouse assessed as reduction in body weight at 60 mg/kg qd; type: functional; design: scale not given: the % may be the effect or the level left
# Mus musculus [17] = assay: Antiobesity activity in diet-induced obese mouse assessed as reduction in body weight at 30 mg/kg bid; type: functional; design: scale not given: the % may be the effect or the level left
# CYP1A2 = target: T4, CYP1A2 (Homo sapiens, UniProt P05177); assay: as §3; type: ADME
# T4 sequence (P05177 whole entry): T3 sequence (P05177 whole entry)
# Sequence of Cytochrome P450 3A4 (P08684 whole entry): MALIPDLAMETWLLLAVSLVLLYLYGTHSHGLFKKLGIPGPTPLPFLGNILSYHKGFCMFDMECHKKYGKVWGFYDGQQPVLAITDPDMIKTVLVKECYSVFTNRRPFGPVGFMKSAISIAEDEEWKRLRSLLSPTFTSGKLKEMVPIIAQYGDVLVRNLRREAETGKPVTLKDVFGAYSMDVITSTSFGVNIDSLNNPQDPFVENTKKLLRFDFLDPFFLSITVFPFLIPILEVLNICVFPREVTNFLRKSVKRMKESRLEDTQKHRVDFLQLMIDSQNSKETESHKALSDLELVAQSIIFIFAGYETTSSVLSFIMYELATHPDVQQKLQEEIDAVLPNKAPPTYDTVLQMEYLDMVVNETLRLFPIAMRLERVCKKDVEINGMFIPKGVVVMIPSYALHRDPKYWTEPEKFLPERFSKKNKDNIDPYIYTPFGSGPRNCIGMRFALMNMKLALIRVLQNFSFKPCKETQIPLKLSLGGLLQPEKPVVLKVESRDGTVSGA
# T1 sequence (Q99705 whole entry): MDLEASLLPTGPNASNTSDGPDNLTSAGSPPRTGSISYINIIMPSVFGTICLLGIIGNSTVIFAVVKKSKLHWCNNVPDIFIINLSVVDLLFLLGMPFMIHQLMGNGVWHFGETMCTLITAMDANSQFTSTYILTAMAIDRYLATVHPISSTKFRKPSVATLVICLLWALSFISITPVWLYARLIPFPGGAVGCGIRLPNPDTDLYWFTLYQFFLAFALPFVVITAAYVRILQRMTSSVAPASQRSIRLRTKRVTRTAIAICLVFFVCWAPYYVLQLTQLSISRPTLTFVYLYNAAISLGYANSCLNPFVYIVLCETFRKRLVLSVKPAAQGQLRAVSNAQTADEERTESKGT
# Sequence of Cytochrome P450 2D6 (P10635 whole entry): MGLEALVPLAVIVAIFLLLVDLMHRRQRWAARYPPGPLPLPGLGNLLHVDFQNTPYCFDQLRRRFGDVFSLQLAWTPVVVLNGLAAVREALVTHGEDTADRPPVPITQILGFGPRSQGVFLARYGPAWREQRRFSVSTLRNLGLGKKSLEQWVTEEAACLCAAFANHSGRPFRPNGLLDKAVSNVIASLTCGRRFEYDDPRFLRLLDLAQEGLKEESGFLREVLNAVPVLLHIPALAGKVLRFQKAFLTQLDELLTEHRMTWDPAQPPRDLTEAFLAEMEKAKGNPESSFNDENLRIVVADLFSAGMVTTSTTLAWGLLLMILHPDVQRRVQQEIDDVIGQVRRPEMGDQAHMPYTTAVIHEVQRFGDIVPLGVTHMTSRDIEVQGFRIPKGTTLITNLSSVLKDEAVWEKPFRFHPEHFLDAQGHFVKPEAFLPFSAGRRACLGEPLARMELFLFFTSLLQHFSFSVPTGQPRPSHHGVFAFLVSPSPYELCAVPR
# Sequence of Cytochrome P450 2C9 (P11712 whole entry): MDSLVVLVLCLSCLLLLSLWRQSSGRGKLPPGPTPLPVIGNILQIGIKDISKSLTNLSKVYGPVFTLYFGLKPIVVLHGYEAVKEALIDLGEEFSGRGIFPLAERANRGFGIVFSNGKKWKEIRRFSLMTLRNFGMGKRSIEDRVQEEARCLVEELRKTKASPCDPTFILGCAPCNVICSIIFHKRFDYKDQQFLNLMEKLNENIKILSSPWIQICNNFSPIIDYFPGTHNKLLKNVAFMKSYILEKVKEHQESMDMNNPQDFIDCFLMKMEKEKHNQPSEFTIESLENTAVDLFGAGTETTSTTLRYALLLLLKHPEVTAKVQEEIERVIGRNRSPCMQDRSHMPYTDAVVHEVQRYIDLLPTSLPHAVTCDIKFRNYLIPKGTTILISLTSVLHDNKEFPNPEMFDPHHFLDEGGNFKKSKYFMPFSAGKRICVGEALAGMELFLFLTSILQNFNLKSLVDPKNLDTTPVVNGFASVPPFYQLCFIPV
# Sequence of Cytochrome P450 2C19 (P33261 whole entry): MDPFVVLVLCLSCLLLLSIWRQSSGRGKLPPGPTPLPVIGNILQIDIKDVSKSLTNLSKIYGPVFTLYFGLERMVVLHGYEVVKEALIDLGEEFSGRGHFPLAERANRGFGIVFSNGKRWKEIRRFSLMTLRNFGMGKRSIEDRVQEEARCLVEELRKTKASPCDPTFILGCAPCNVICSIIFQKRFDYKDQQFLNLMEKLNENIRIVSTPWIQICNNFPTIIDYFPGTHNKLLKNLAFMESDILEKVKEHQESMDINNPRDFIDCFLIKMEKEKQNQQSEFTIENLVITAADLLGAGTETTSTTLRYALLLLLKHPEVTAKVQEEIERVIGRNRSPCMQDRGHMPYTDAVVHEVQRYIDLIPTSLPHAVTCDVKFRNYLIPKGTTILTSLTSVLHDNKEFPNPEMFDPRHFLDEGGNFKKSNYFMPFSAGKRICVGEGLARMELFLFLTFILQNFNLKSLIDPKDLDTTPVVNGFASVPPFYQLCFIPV
smiles,measurement,setting,value
Cn1c2c(c3ccc(-n4ccc(OCc5ccccc5)cc4=O)cc31)CCNC2,half-life,[1],7.5 h
same,Ki,[2],4.9 nM
same,AUC(0-t) at 6 h,[3],41300 ng·h/mL
same,IC50,Cytochrome P450 2D6,> 10000 nM
same,half-life,[4],8.03 h
same,IC50,Cytochrome P450 2B6,> 10000 nM
same,IC50,Cytochrome P450 1A2,> 10000 nM
same,concentration at 6 h,[5],4010 ng/mL
same,Kp,[6],0.51
same,pKa,[7],8.81
same,solubility at 24 h,[8],> 500 µM
same,fraction unbound,[9],0.059
same,IC50,[10],14.4 nM
same,IC50,Cytochrome P450 3A4,12000 nM
same,Activity,Mus musculus [11],9.1%
same,concentration at 6 h,[12],8030 ng/mL
CC(=O)N1CCc2c(c3ccc(-n4ccc(OCc5ccccc5)cc4=O)cc3n2C)C1,Ki,[2],168 nM
COc1ccc(-c2ccn(-c3ccc4c5c(n(C)c4c3)CNCC5)c(=O)c2)c(C)c1,Ki,[2],14 nM
CN1CCc2c(n(C)c3cc(-n4ccc(-c5ccc(F)cn5)cc4=O)ccc23)C1,Ki,[2],708 nM
Cn1c2c(c3ccc(-n4ccc(-c5ccccc5)cc4=O)cc31)CNCC2,Ki,[2],15 nM
CN1CCc2c(n(C)c3cc(-n4ccc(-c5ccc(Cl)cc5)cc4=O)ccc23)C1,Ki,[2],5.6 nM
CN1CCc2c(c3ccc(-n4ccc(OCc5ccccc5)cc4=O)cc3n2C)C1,half-life,[1],12.8 h
same,Ki,[2],4.5 nM
same,AUC(0-t) at 6 h,[3],27000 ng·h/mL
same,IC50,Cytochrome P450 2D6,> 10000 nM
same,half-life,[4],> 16.7 h
same,IC50,Cytochrome P450 2B6,> 10000 nM
same,IC50,Cytochrome P450 1A2,> 10000 nM
same,solubility at 24 h,[8],110 µM
same,inhibition,[13],< 55%
same,fraction unbound,[9],0.016
same,Kp,[14],0.9
same,IC50,Cytochrome P450 3A4,67000 nM
same,Activity,Mus musculus [11],7.2%
same,concentration at 6 h,[12],5030 ng/mL
COc1ccc(-c2ccn(-c3ccc4c5c(n(C)c4c3)CNCC5)c(=O)c2)cc1,Ki,[2],14 nM
Cn1c2c(c3ccc(-n4ccc(OCc5ccccc5)cc4=O)cc31)CN(CCO)CC2,Ki,[2],3.6 nM
Cn1c2c(c3ccc(-n4ccc(-c5ccc(Cl)cn5)cc4=O)cc31)CCNC2,Ki,[2],128 nM
COc1cc(Cl)ccc1-c1ccn(-c2ccc3c4c(n(C)c3c2)CCNC4)c(=O)c1,Ki,[2],7 nM
Cn1c2c(c3ccc(-n4ccc(OCc5ccc(Cl)cc5)cc4=O)cc31)CNCC2,Ki,[2],4.2 nM
CSc1ccc(-c2ccn(-c3ccc4c5c(n(C)c4c3)CCNC5)c(=O)c2)cc1,Ki,[2],2.4 nM
Cn1c2c(c3ccc(-n4ccc(-c5ccc(C(F)(F)F)cc5)cc4=O)cc31)CCNC2,Ki,[2],11 nM
CN1CCc2c(n(C)c3cc(-n4ccc(-c5ccc(Cl)cc5Cl)cc4=O)ccc23)C1,Ki,[2],14 nM
Cn1c2c(c3ccc(-n4ccc(OCc5ccccc5)cc4=O)cc31)CNCC2,half-life,[1],7.7 h
same,Ki,[2],3.8 nM
same,IC50,Cytochrome P450 2D6,> 10000 nM
same,IC50,Cytochrome P450 2B6,> 10000 nM
same,IC50,Cytochrome P450 1A2,> 10000 nM
same,IC50,Cytochrome P450 2C9,> 10000 nM
same,IC50,Cytochrome P450 2C19,> 10000 nM
same,remaining at 1 h,[15],98.4%
same,solubility at 24 h,[8],470 µM
same,IC50,Cytochrome P450 3A4,68000 nM
Cn1c2c(c3ccc(-n4ccc(OCc5ccc(C(F)(F)F)cc5)cc4=O)cc31)CNCC2,Ki,[2],6.7 nM
CN1CCc2c(n(C)c3cc(-n4ccc(OCc5ccc(C(F)(F)F)cc5)cc4=O)ccc23)C1,Ki,[2],25 nM
O=c1cc(OCc2ccccc2)ccn1-c1ccc2c(cnn2CCN2CCCC2)c1,Activity,Mus musculus [16],2.8%
same,AUC(0-t) at 6 h,[3],14800 ng·h/mL
same,Activity,Mus musculus [17],6%
same,IC50,CYP1A2,> 10000 nM
same,concentration at 6 h,[5],1380 ng/mL
same,Kp,[6],0.72
same,pKa,[7],8.63
same,fraction unbound,[9],0.086
same,concentration at 6 h,[12],1950 ng/mL
CN1CCc2c(c3ccc(-n4ccc(-c5ccc(F)cc5)cc4=O)cc3n2C)C1,Ki,[2],7.8 nM
Cn1c2c(c3ccc(-n4ccc(-c5ccc(Cl)cc5)cc4=O)cc31)CCNC2,Ki,[2],11 nM
Cn1c2c(c3ccc(-n4ccc(-c5ccc(Cl)cc5)cc4=O)cc31)CNCC2,Ki,[2],2.7 nM
COc1cc(Cl)ccc1-c1ccn(-c2ccc3c4c(n(C)c3c2)CNCC4)c(=O)c1,Ki,[2],17 nM
COc1ccc(-c2ccn(-c3ccc4c5c(n(C)c4c3)CCNC5)c(=O)c2)cc1,Ki,[2],2.6 nM
COc1ccc(-c2ccn(-c3ccc4c5c(n(C)c4c3)CCNC5)c(=O)c2)c(C)c1,Ki,[2],7.6 nM
CN1CCc2c(n(C)c3cc(-n4ccc(OCc5ccccc5)cc4=O)ccc23)C1,half-life,[1],> 16.7 h
same,Ki,[2],5.2 nM
same,IC50,Cytochrome P450 2D6,> 10000 nM
same,half-life,[4],1.05 h
same,IC50,Cytochrome P450 2B6,> 10000 nM
same,IC50,Cytochrome P450 1A2,> 10000 nM
same,solubility at 24 h,[8],93 µM
same,IC50,Cytochrome P450 3A4,24000 nM
CN1CCc2c(n(C)c3cc(-n4ccc(OCc5ccc(Cl)cc5)cc4=O)ccc23)C1,Ki,[2],7.6 nM
Cn1c2c(c3ccc(-n4ccc(-c5ccc(Cl)cc5Cl)cc4=O)cc31)CNCC2,Ki,[2],7.2 nM
Cn1c2c(c3ccc(-n4ccc(-c5ccc(C(F)(F)F)cc5)cc4=O)cc31)CNCC2,Ki,[2],4.2 nM
CSc1ccc(-c2ccn(-c3ccc4c5c(n(C)c4c3)CNCC5)c(=O)c2)cc1,Ki,[2],8.4 nM
